Experimental findings from ChEMBL document CHEMBL1142936, “Library synthesis and screening: 2,4-diphenylthiazoles and 2,4-diphenyloxazoles as potential novel prion disease therapeutics” (2007) are described below.

In experiment [1] the target is Major prion protein (Mus musculus) (UniProt P04925). Description: Binding affinity at mouse PrPC at 40 uM by SPR assay.
Experiment [2] deals with Major prion protein (Homo sapiens) (UniProt P04156). The experiment can be described thus: Binding affinity at human PrPC at 40 uM by SPR assay. A general note: SPR reads the build-up and loss of mass on a sensor chip optically.
Experiment [3] can be described thus: Inhibition of PrPSc formation in mouse SMB cells at 2.5 uM after 5 days […] relative to control. To be noted: 120 h. The class given is functional. Put shortly: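 Scrapie-infected SMB mouse cells seeded at 3 × 10⁴ per well, attached 24 h, then exposed 5 days to compound. DMSO stocks were 400× final, diluted 20-fold into Hank's salt solution, then 20-fold into medium. Lysates were dot-blotted at about 30-40 µg protein, guanidine thiocyanate treated, and probed with anti-PrP 6H4 with ECL detection. PrP^Sc was expressed relative to untreated control, as the mean of triplicates with standard deviation.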

Major prion protein (Mus musculus), sequence (P04925 whole entry): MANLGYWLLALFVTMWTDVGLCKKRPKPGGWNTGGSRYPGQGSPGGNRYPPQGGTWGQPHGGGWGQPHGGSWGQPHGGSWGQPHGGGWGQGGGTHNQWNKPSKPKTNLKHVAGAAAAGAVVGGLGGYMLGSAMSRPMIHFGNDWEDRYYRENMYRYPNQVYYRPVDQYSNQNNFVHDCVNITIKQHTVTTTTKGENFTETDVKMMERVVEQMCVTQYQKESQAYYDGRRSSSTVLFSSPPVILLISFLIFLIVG

For `O=C(Nc1oc(-c2ccccc2)nc1-c1ccccc1)C1CC1`, the RUmax in experiment [1] and in experiment [2] was 0% throughout.
For `O=C(Nc1oc(-c2ccccc2)nc1-c1ccccc1)c1ccno1`, the RUmax amounted to 21.7% in experiment [1] and 18.3% in experiment [2].
Take `O=C(Nc1oc(-c2ccccc2)nc1-c1ccccc1)c1cccnc1`: the RUmax in experiment [1] was determined as 40%; in experiment [2] it was 37.3%.
On to `Cc1ccc(C(=O)Nc2sc(-c3ccccc3)nc2-c2ccccc2)s1`, for which the RUmax is 0% in experiment [1] and 19.8% in experiment [2].
For `O=C(Nc1sc(-c2ccccc2)nc1-c1ccccc1)C1CC1`, in that order: 0% and 0%.
For `O=C(Nc1sc(-c2ccccc2)nc1-c1ccccc1)c1cccc(C(F)(F)F)c1`, in that order: 0% and 65%.
In the case of `O=C(Nc1sc(-c2ccccc2)nc1-c1ccccc1)c1ccc([N+](=O)[O-])o1`, the RUmax in experiment [1] and in experiment [2] was 0% throughout.
On to `O=C(Nc1oc(-c2ccccc2)nc1-c1ccccc1)c1ccc2ccccc2n1`, for which the RUmax in experiment [1] and in experiment [2] was 0% each time.
`O=C(Nc1oc(-c2ccccc2)nc1-c1ccccc1)c1cc2ccccc2s1`: the RUmax was determined as 59.6% in experiment [1] and 48% in experiment [2].
Consider `O=C(Nc1oc(-c2ccccc2)nc1-c1ccccc1)c1ccc([N+](=O)[O-])o1`, for which the RUmax in experiment [1] and in experiment [2] was 0% each time.
`O=C(Nc1sc(-c2ccccc2)nc1-c1ccccc1)c1nc2ccccc2s1`: the RUmax in experiment [1] turned out to be 0%; in experiment [2], 40.1%.
In the case of `O=C(Nc1oc(-c2ccccc2)nc1-c1ccccc1)c1ccc(F)cc1`, the RUmax in experiment [1] and in experiment [2] was 0% in each case.
As to `O=C(Nc1sc(-c2ccccc2)nc1-c1ccccc1)c1cc2ccccc2s1`, the RUmax in experiment [1] stood at 0%; in experiment [2], 21.1%.
Consider `O=C(Nc1sc(-c2ccccc2)nc1-c1ccccc1)C(F)(F)F`, for which the RUmax in experiment [1] turned out to be 18.7%; in experiment [2], 9.5%. The inhibition at 2.5 µM in experiment [3] amounted to 13.7%.
For `CCCC(CCC)C(=O)Nc1sc(-c2ccccc2)nc1-c1ccccc1`, the RUmax in experiment [1] and in experiment [2] was 0% each time.
For `O=C(Nc1oc(-c2ccccc2)nc1-c1ccccc1)c1ccncc1`, the RUmax in experiment [1] and in experiment [2] was 0% each time.
Consider `O=C(Nc1sc(-c2ccccc2)nc1-c1ccccc1)c1cccnc1`, for which the RUmax in experiment [1] and in experiment [2] was 0% throughout.
For `O=C(Nc1sc(-c2ccccc2)nc1-c1ccccc1)c1ccncc1`, the values for the RUmax in experiment [1] and in experiment [2] were 8.5% and 5%, respectively.
As for `COc1ccc(C(=O)Nc2oc(-c3ccccc3)nc2-c2ccccc2)cc1`, the RUmax in experiment [1] and in experiment [2] was 0% throughout.
For `O=C(Nc1oc(-c2ccccc2)nc1-c1ccccc1)c1ccc(C(F)(F)F)cc1`, the RUmax in experiment [1] and in experiment [2] was 0% each time.
Regarding `O=C(Nc1sc(-c2ccccc2)nc1-c1ccccc1)c1ccno1`, the RUmax in experiment [1] and in experiment [2] was 0% in each case.
Take `O=C(Nc1sc(-c2ccccc2)nc1-c1ccccc1)c1ccccc1C(F)(F)F`: the RUmax in experiment [1] and in experiment [2] was 0% throughout.
With `O=C(Nc1oc(-c2ccccc2)nc1-c1ccccc1)c1cccs1`, the RUmax is 37.4% in experiment [1] and 27.5% in experiment [2].
On to `CC(C)(C)OC(=O)Nc1oc(-c2ccccc2)nc1-c1ccccc1`, for which the RUmax worked out at 10.6% in experiment [1] and 11.3% in experiment [2].
Regarding `O=C(Nc1sc(-c2ccccc2)nc1-c1ccccc1)c1ccc(C(F)(F)F)cc1`, the RUmax in experiment [1] and in experiment [2] was 0% each time.
Turning to `O=C(Nc1oc(-c2ccccc2)nc1-c1ccccc1)C(F)(F)F`, the RUmax in experiment [1] worked out at 22%; in experiment [2], 13.7%. The molecule further registered an inhibition at 2.5 µM in experiment [3] of 35.1%.
Turning to `O=C(Nc1oc(-c2ccccc2)nc1-c1ccccc1)c1cc2ccccc2o1`, the RUmax is 58% in experiment [1] and 48.9% in experiment [2].
For the molecule `O=C(Nc1sc(-c2ccccc2)nc1-c1ccccc1)c1ccco1`, the RUmax in experiment [1] is 8.4%; in experiment [2], 6.5%.
Take `O=C(Nc1sc(-c2ccccc2)nc1-c1ccccc1)c1ccccc1`: the RUmax in experiment [1] and in experiment [2] was 0% throughout.
Take `O=C(Nc1oc(-c2ccccc2)nc1-c1ccccc1)c1ccco1`: the RUmax in experiment [1] turned out to be 0%; in experiment [2], 3.8%.

Usually inhibition stands for how much of the control response was suppressed. Higher therefore signals a response far below the control.
